Measurements collected from several papers.
Compare with care: the assays were run in different laboratories.
ABL1 M351T phosphorylated: Tyrosine-protein kinase ABL1, phosphorylated (ABL1, Homo sapiens, UniProt P00519, M351T)
ABL1 H396P phosphorylated: Tyrosine-protein kinase ABL1, phosphorylated (ABL1, Homo sapiens, UniProt P00519, H396P)
ABL1 E255K phosphorylated: Tyrosine-protein kinase ABL1, phosphorylated (ABL1, Homo sapiens, UniProt P00519, E255K)
ABL1 phosphorylated: Tyrosine-protein kinase ABL1, phosphorylated (ABL1, Homo sapiens, UniProt P00519)
ABL1 F317L phosphorylated: Tyrosine-protein kinase ABL1, phosphorylated (ABL1, Homo sapiens, UniProt P00519, F317L)
ABL1 H396P non-phosphorylated: Tyrosine-protein kinase ABL1, non-phosphorylated (ABL1, Homo sapiens, UniProt P00519, H396P)
ABL1 non-phosphorylated: Tyrosine-protein kinase ABL1, non-phosphorylated (ABL1, Homo sapiens, UniProt P00519)
ABL1 T315I phosphorylated: Tyrosine-protein kinase ABL1, phosphorylated (ABL1, Homo sapiens, UniProt P00519, T315I)

| SMILES | target | assay | setting | remaining binding [%] |
| --- | --- | --- | --- | --- |
| C=CC(=O)N1CCC(C(=O)NCC(=O)N2CCN(c3nc(-c4cnc(N)nc4C(F)F)nc(N4CCOCC4)n3)CC2)CC1 | ABL1 M351T phosphorylated | binding, competition with immobilised ligand | 1 µM | 99 |
| CN(C(=O)c1ccccc1)c1cc(N(C)c2ccc3c(c2)CCc2ccc(C(=O)NCCN4CCOCC4)cc2C3=O)ccc1F | ABL1 H396P phosphorylated | cell-free assay, competition with immobilised ligand | 1 µM | 100 |
| O=C(c1ccc(Nc2ncc(Cl)c(-c3cc4ccccc4s3)n2)cc1)N1CCC(N2CCCC2)CC1 | ABL1 E255K phosphorylated | binding, competition with immobilised ligand | 1 µM | 13 |
| CC1CCCN1c1nccc(-c2cnn3ncccc23)n1 (stereo not drawn) | Tyrosine-protein kinase ABL1 (ABL1, Homo sapiens, UniProt P00519, F317L) | binding | 1 µM | 96 |
| O=C(c1ccc(Nc2ncc(Cl)c(-c3ccc(Cl)s3)n2)cc1)N1CCC(N2CCCC2)CC1 | ABL1 phosphorylated | binding, competition with immobilised ligand | 1 µM | 4.3 |
| O=C(NCC1CCOCC1)c1n[nH]cc1NC(=O)c1c(F)cccc1F | ABL1 M351T phosphorylated | binding, competition with immobilised ligand | 1 µM | 91 |
| CO[C@H]1CC[C@H](CNc2ccc(S(=O)(=O)NC(=O)c3ccc(N4CCN(CC5=C(c6ccc(Cl)cc6)CC(C)(C)CC5)CC4)cc3Oc3cnc4[nH]ccc4c3)cc2[N+](=O)[O-])CC1 | ABL1 F317L phosphorylated | cell-free assay, competition with immobilised ligand | 1 µM | 83 |
| O=C(c1ccc(Nc2nccc(-c3cc4ccccc4s3)n2)cc1)N1CCC(N2CCCC2)CC1 | ABL1 H396P non-phosphorylated | binding, competition with immobilised ligand | 1 µM | 3.1 |
| CN(c1nccc(-c2cnn3ncccc23)n1)C1CC1 | ABL1 non-phosphorylated | binding | 1 µM | 100 |
| O=C(O)[C@H]1[C@H](Cn2nnc3ccccc3c2=O)CC[C@@H]1C(=O)c1ccc(OCCC2CCOCC2)cc1 | ABL1 H396P non-phosphorylated | cell-free assay, competition with immobilised ligand | 1 µM | 94 |
| CNC(=O)[C@@H]1CC[C@@H](n2c(-c3ccc4cnccc4c3)nc3ccc(C(=O)NCc4cccc(C(N)=O)c4)cc32)C1 | ABL1 T315I phosphorylated | binding, competition with immobilised ligand | 1 µM | 100 |
| Cc1cnc(Nc2ccc(C(=O)N3CCC(N4CCCC4)CC3)cc2)nc1-c1cc2ccccc2s1 | ABL1 M351T phosphorylated | binding, competition with immobilised ligand | 1 µM | 1.4 |
| CN1CCN(c2ccc(Nc3nccc(-c4cccc([N+](=O)[O-])c4)n3)cc2C(F)(F)F)CC1 | Tyrosine-protein kinase ABL1 (ABL1, Homo sapiens, UniProt P00519, M351T) | binding | 10 µM | 2.7 |
| N[C@H]1CCN(c2nccc(-c3cnn4ncccc34)n2)C1 | Tyrosine-protein kinase ABL1 (ABL1, Homo sapiens, UniProt P00519, Y253F) | binding | 1 µM | 53 |
| O=C(NCCCN1CCOCC1)c1ccc(Nc2nccc(-c3cc4ccccc4s3)n2)cc1 | ABL1 E255K phosphorylated | binding, competition with immobilised ligand | 1 µM | 45 |
| COc1cnc(Nc2cccc(S(N)(=O)=O)c2)nc1N1CCN(c2ccccc2)C(=O)C1 | ABL1 H396P phosphorylated | binding, competition with immobilised ligand | 1 µM | 97 |
| COC(=O)Nc1nc2ccc(C(=O)c3ccccc3)cc2[nH]1 | ABL1 E255K phosphorylated | cell-free assay, competition with immobilised ligand | 10 µM | 2.2 |
| CCN1CCN(Cc2ccc(C(=O)Nc3ccc(C)c(Oc4ccc5c(c4)CC(=O)N5)c3)cc2C(F)(F)F)CC1 | ABL1 T315I phosphorylated | binding, competition with immobilised ligand | 1 µM | 88 |

| SMILES | target | assay | setting | remaining binding [%] |
| --- | --- | --- | --- | --- |
| COc1cnc(Nc2cccc(S(N)(=O)=O)c2)nc1N1CCN(c2ccccc2)CC1 | ABL1 M351T phosphorylated | binding, competition with immobilised ligand | 1 µM | 98 |
| c1cncc(-c2cccc(Nc3nccc(NC4CCCCC4)n3)c2)c1 | Tyrosine-protein kinase ABL1, phosphorylated (ABL1, Homo sapiens, UniProt P00519, Y253F) | binding, competition with immobilised ligand | 10 µM | 12 |
| O=C(NS(=O)(=O)c1ccc(NCC2CCOCC2)c([N+](=O)[O-])c1)c1ccc(N2CCN(Cc3ccc(C(F)(F)F)cc3-c3ccc(Cl)cc3)CC2)cc1Oc1cnc2[nH]ccc2c1 | ABL1 H396P phosphorylated | cell-free assay, competition with immobilised ligand | 1 µM | 92 |
| F[C@@H]1CCN(c2nccc(-c3cnn4ncccc34)n2)C1 | ABL1 phosphorylated | binding | 1 µM | 79 |
| COc1ncc2cc3ccccc3nc2c1C#N | Tyrosine-protein kinase ABL1, non-phosphorylated (ABL1, Homo sapiens, UniProt P00519, Q252H) | cell-free assay, competition with immobilised ligand | 5 µM | 100 |
| O=C(Nc1c[nH]nc1C(=O)NC1CCNCC1)c1cc(F)cc(F)c1 | Tyrosine-protein kinase ABL1, non-phosphorylated (ABL1, Homo sapiens, UniProt P00519, T315I) | binding, competition with immobilised ligand | 1 µM | 100 |
| C[C@@H]1CCN(c2nccc(-c3cnn4ncccc34)n2)C1 | Tyrosine-protein kinase ABL1 (ABL1, Homo sapiens, UniProt P00519, H396P) | binding | 1 µM | 79 |
| COc1cccc(CNC(=O)c2nc3scc(COCc4ccc(C(=O)O)cc4)c3c(=O)[nH]2)c1 | ABL1 F317L phosphorylated | cell-free assay, competition with immobilised ligand | 1 µM | 87.2 |
| C[C@@H](c1ccc(-n2cnc3c(N)ncnc32)cc1)N1CCc2nn(C)c(Cc3ccccc3)c2C1=O | ABL1 E255K phosphorylated | binding, competition with immobilised ligand | 0.1 µM | 70 |
| CN([C@@H]1CCc2c(CC(=O)O)c3ccccc3n2C1)S(=O)(=O)c1ccc(F)cc1 | ABL1 F317L phosphorylated | cell-free assay, competition with immobilised ligand | 1 µM | 92 |
| Nc1ncc2c(n1)-c1c([nH]c3ccc(C#CC4CC4)cc13)CCCC2 | ABL1 phosphorylated | binding, competition with immobilised ligand | 1 µM | 100 |
| CCS(=O)(=O)c1cc2cc(C[C@](O)(CC(C)(C)c3ccc(F)cc3C(N)=O)C(F)(F)F)[nH]c2cn1 | ABL1 non-phosphorylated | cell-free assay, competition with immobilised ligand | 1 µM | 100 |
| Cc1cnn2ncc(-c3ccnc(N(C)C)n3)c2c1 | ABL1 phosphorylated | binding | 1 µM | 81 |
| CNC(=O)c1ccc(Nc2ncc(C(F)(F)F)c(NCc3nccnc3N(C)S(C)(=O)=O)n2)cc1 | ABL1 non-phosphorylated | cell-free assay, competition with immobilised ligand | 0.1 µM | 88 |
| COc1ccnn2ncc(-c3ccnc(N(C)C)n3)c12 | Tyrosine-protein kinase ABL1 (ABL1, Homo sapiens, UniProt P00519, F317I) | binding | 1 µM | 82 |
| O=C(NCCCN1CCOCC1)c1ccc(Nc2ncc(Cl)c(-c3ccc(Cl)s3)n2)cc1 | ABL1 H396P phosphorylated | binding, competition with immobilised ligand | 1 µM | 32 |
| CN(C)c1nccc(-c2cnn3ncccc23)n1 | Tyrosine-protein kinase ABL1 (ABL1, Homo sapiens, UniProt P00519, E255K) | binding | 1 µM | 60 |
| N#Cc1ccccc1CSc1nnc2c(n1)[nH]c1ccccc12 | ABL1 E255K phosphorylated | binding, competition with immobilised ligand | 10 µM | 85 |
